How the values were obtained:
EOL-1 and MM1.S cells [1] = assay: Colony formation assay; type: cell-based, human; details: 2.5 μM
In short: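 20,000 cells per well were plated in triplicate. Medium containing compound or vehicle was replaced every four days. After 4 weeks, wells were stained with 100 μg/mL iodonitrotetrazolium chloride, and colonies were counted after overnight incubation.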

cancer cells = details: ref Bottcher et al., 2019; cited from earlier work
[2] = test system: EOL-1, RS4;11 and MM1.S cells; assay: Cell growth inhibition assay; type: cell-based, human; details: for EC50: Homo sapiens, 192 h, read-out: EC50 (growth inhibition)
In short: (§1)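 Cells were kept in RPMI 1640 with 10% FBS and 1% penicillin/streptomycin. 0.5 million cells per well were seeded in triplicate and treated with various final compound concentrations, with compound-containing medium renewed every two days. Cultures were diluted to stay below 1×10^6/mL and counted automatically every two days. EC50 came from nonlinear regression over at least three experiments, given as mean ± SD.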

NSD3S = target: T1, NSD3S (Homo sapiens, UniProt Q9BZ95); assay: Immunoblotting for NSD3S in 293FT cells; type: cell-based; details: 48-hour treatment; for NSD3 degradation (immunoblot): 293FT cells, indicated concentrations
T1 sequence (Q9BZ95 1-645 isoform Q9BZ95-3): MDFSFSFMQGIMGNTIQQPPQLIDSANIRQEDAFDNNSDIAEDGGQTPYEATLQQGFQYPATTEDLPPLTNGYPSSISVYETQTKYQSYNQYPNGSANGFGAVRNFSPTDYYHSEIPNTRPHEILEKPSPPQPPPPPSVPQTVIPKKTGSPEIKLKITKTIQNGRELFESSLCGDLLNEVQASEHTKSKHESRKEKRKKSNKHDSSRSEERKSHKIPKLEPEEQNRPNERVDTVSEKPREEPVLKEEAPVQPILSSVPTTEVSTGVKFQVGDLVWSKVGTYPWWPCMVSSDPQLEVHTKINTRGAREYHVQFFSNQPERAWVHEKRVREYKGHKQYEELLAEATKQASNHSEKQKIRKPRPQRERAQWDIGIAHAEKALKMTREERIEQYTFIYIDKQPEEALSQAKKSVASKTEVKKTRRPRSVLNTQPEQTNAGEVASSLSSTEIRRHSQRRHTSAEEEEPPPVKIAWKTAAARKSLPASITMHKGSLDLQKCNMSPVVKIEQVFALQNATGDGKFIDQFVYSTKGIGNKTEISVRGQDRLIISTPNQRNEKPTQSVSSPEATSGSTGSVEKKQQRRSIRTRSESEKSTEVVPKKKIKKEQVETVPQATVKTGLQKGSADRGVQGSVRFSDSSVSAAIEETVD
In short: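 293FT cells were grown in DMEM with 10% FBS and 1% penicillin/streptomycin. NSD3 was detected by western blot with rabbit anti-NSD3 antibody, using rabbit anti-GAPDH as loading control and HRP-linked secondary antibodies.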

NSD3 [3] = target: T2, NSD3 (Homo sapiens, UniProt Q9BZ95); assay: Ubiquitination assay of Flag-tagged NSD3S in 293FT cells; type: cell-based; details: 293FT cells expressing Flag-tagged NSD3S, 48-hour treatment
T2 sequence (Q9BZ95 1-645 isoform Q9BZ95-3): T1 sequence (Q9BZ95 1-645 isoform Q9BZ95-3)

cMyc [4] = assay: Immunoblotting for cMyc protein levels; type: cell-based, human
In short: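 cMyc was detected by western blot with rabbit anti-cMyc antibody, using rabbit anti-GAPDH as loading control. VHL status was checked with mouse anti-VHL. VHL was knocked out by CRISPR/Cas9 and compared with WT cells. EOL-1 and MM1.S cells were grown in RPMI 1640 and 293FT cells in DMEM, each with 10% FBS and 1% penicillin/streptomycin.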

NSD3 [5] = target: T2, NSD3; assay: Immunoblotting for NSD3 degradation in hematological cancer cells; type: cell-based
cMyc [6] = assay: cMyc ubiquitination assay in EOL-1 cells; type: cell-based, human; details: 2.5 μM, 48-hour treatment
In short: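 Lysates were heat-denatured 5 min at 95°C, diluted with EBC, sonicated and cleared. Immunoprecipitation with antibody ran overnight at 4°C, then protein A/G magnetic beads for 3 h at 4°C. Blots were probed with mouse anti-ubiquitin.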

EOL-1 and MM1.S cells [7] = assay: Apoptosis induction; type: cell-based, human; details: 2.5 μM, four-day treatment
In short: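 EOL-1 and MM1.S cells were grown in RPMI 1640 with 10% FBS and 1% penicillin/streptomycin. Lines were authenticated by genetic fingerprinting and screened monthly for mycoplasma. Apoptosis was assessed by western blot with rabbit anti-cleaved caspase-3 and anti-cleaved caspase-7 antibodies, detected with an HRP-linked anti-rabbit IgG secondary.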

EOL-1 cells = assay: Mass spectrometry-based global proteomic profiling; type: cell-based, human; details: 2.5 μM, 30 hours, more than 5,000 proteins detected
K562 cells = assay: Cell growth inhibition assay in K562 cells; type: cell-based, human; details: 2.5 μM, ten days
In short: as §1

[8] = test system: CBLB, IFITM1, SELL and MAP7; assay: RT-qPCR and western blots of NSD3-upregulated gene targets; type: cell-based, human; details: EOL-1 or MM1.S cells, 2.5 μM, 48 hours, compared to BI-9321 and MS9715N
In short: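 For mRNA, RT-qPCR relative expression was calculated by the 2−ΔΔCT method and normalized to the mean of beta-actin. For protein, western blots used rabbit anti-CBLB and rabbit anti-IFITM1 antibodies with rabbit anti-GAPDH as loading control. Cells were grown in RPMI 1640 with 10% FBS.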

NSD3 PWWP1 domain = target: T3, NSD3 PWWP1 domain (Homo sapiens, UniProt Q9BZ95); assay: Isothermal titration calorimetry; type: binding
T3 sequence (Q9BZ95 247-402): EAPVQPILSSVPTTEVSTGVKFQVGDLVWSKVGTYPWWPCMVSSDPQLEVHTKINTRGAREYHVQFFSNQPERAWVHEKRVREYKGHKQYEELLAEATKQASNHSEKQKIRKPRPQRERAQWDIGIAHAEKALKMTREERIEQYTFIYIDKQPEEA

**Q.** With `Cc1cc(CN)cc(C)c1-c1ncn(C)c1-c1ccnc2cc(F)ccc12` [BI-9321, reference compound] as the compound, how does the colony-forming capabilities (EOL-1 and MM1.S cells [1]) read?
**A.** Its colony-forming capabilities is “little or no effect”.

**Q.** What about the “killing of cancer cells” value (cancer cells) of the same compound?
**A.** Its value is “does not lead to effective killing of cancer cells”.

**Q.** What about the EC50 [2] of the same compound?
**A.** Its EC50 is > 10 µM.

**Q.** For `Cc1cc(CNCCCC(=O)NCCOCCOCCNc2cccc3c2C(=O)N(C2CCC(=O)NC2=O)C3=O)cc(C)c1-c1ncn(C)c1-c1ccnc2cc(F)ccc12` (stereo not drawn) [Compound 1, N-(2-(2-(2-((2-(2,6-dioxopiperidin-3-yl)-1,3-dioxoisoindolin-4-yl)amino)ethoxy)ethoxy)ethyl)-4-((4-(5-(7-fluoroquinolin-4-yl)-1-methyl-1H-imidazol-4-yl)-3,5-dimethylbenzyl)amino) butanamide], which “NSD3 degradation (immunoblot)” value (NSD3S) is on record?
**A.** Its value is “failed to degrade NSD3”.

**Q.** For `Cc1cc(CNCCCC(=O)NCCCCCNc2cccc3c2C(=O)N(C2CCC(=O)NC2=O)C3=O)cc(C)c1-c1ncn(C)c1-c1ccnc2cc(F)ccc12` (stereo not drawn) [Compound 2, N-(5-((2-(2,6-dioxopiperidin-3-yl)-1,3-dioxoisoindolin-4-yl)amino)pentyl)-4-((4-(5-(7-fluoroquinolin-4-yl)-1-methyl-1H-imidazol-4-yl)-3,5-dimethylbenzyl)amino)butanamide], which “NSD3 degradation (immunoblot)” value (NSD3S) is on record?
**A.** The value was “failed to degrade NSD3”.

**Q.** Which “NSD3 degradation (immunoblot)” value (NSD3S) does the source give for `Cc1cc(CNCCCC(=O)NCCCCCCCCC(=O)N[C@H](C(=O)N2C[C@H](O)C[C@H]2C(=O)NCc2ccc(-c3scnc3C)cc2)C(C)(C)C)cc(C)c1-c1ncn(C)c1-c1ccnc2cc(F)ccc12` [Compound 5, (2S,4R)-1-((S)-2-(9-(4-((4-(5-(7-fluoroquinolin-4-yl)-1-methyl-1H-imidazol-4-yl)-3,5-dimethylbenzyl)amino)butanamido)nonanamido)-3,3-dimethylbutanoyl)-4-hydroxy-N-(4-(4-methylthiazol-5-yl)benzyl)pyrrolidine-2-carboxamide] here?
**A.** Its value is “clearly induced NSD3 degradation at 10–40 μM”.

**Q.** With `Cc1cc(CNCCCC(=O)NCCCCNC(=O)C[C@H](NC(=O)[C@@H]2C[C@@H](O)CN2C(=O)[C@@H](NC(=O)C2(F)CC2)C(C)(C)C)c2ccc(-c3scnc3C)cc2)cc(C)c1-c1ncn(C)c1-c1ccnc2cc(F)ccc12` [Compound 6, (2S,4R)-1-((S)-2-(1-fluorocyclopropane-1-carboxamido)-3,3-dimethylbutanoyl)-N-((S)-3-((4-(4-((4-(5-(7-fluoroquinolin-4-yl)-1-methyl-1H-imidazol-4-yl)-3,5-dimethylbenzyl)amino)butanamido)butyl)amino)-1-(4-(4-methylthiazol-5-yl)phenyl)-3-oxopropyl)-4-hydroxypyrrolidine-2-carboxamide] as the compound, how does the “NSD3 degradation (immunoblot)” value (NSD3S) read?
**A.** The value was “did not lead to effective degradation of NSD3”.

**Q.** Which “ubiquitination of cellular NSD3” value (NSD3 [3]) does the source give for `Cc1cc(CNCCCC(=O)NCCCCCCCCC(=O)N[C@H](C(=O)N2C[C@H](O)C[C@H]2C(=O)N[C@@H](C)c2ccc(-c3scnc3C)cc2)C(C)(C)C)cc(C)c1-c1ncn(C)c1-c1ccnc2cc(F)ccc12` [MS9715, (2S,4R)-1-((S)-2-(9-(4-((4-(5-(7-fluoroquinolin-4-yl)-1-methyl-1H-imidazol-4-yl)-3,5-dimethylbenzyl)amino)butanamido)nonanamido)-3,3-dimethylbutanoyl)-4-hydroxy-N-((S)-1-(4-(4-methylthiazol-5-yl)phenyl)ethyl)pyrrolidine-2-carboxamide] here?
**A.** Its value is “induced ubiquitination of cellular NSD3 in a concentration-dependent manner”.

**Q.** What about the “protein levels of cMyc” value (cMyc [4]; EOL-1 and MM1.S cells, 2.5 μM, 48 hours) of the same compound?
**A.** The value was “significant decrease in the protein levels of cMyc”.

**Q.** And the “cMyc depletion in VHL-deficient cells” value (cMyc [4]; VHL-deficient EOL-1 and 293FT cells relative to WT, 48-hour treatment)?
**A.** Its value is “almost completely diminished”.

**Q.** What about the colony-forming capabilities (EOL-1 and MM1.S cells [1]) of the same compound?
**A.** The colony-forming capabilities was “drastically decreased colony-forming capabilities”.

**Q.** And the “concentration-dependent depletion of cellular NSD3S” value (NSD3 [5]; EOL-1, MM1.S and MOLM13 cells, 48-hour treatment)?
**A.** Its value is “concentration-dependent depletion of cellular NSD3S”.

**Q.** What about the “depletion of NSD3S and NSD3L isoforms” value (NSD3 [5]; EOL-1 and MM1.S cells) of the same compound?
**A.** The value was “led to depletion of both NSD3S and NSD3L isoforms”.

**Q.** What about the “time-dependent NSD3S degradation” value (NSD3 [5]; EOL-1 and MM1.S cells, 2.5 μM) of the same compound?
**A.** Its value is “significant degradation occurring at as early as 24 hours”.

**Q.** What about the Dmax (NSD3 [5]; MOLM-13, read-out: maximum degradation (Dmax)) of the same compound?
**A.** The Dmax was > 80%.

**Q.** And the DC50 (NSD3 [5]; read-out: half-maximal degradation concentration (DC50), MOLM13 cells, 48-hour treatment, mean ± SD from three independent experiments)?
**A.** Its DC50 is 4.9 ± 0.4 µM.

**Q.** What about the “ubiquitination of cellular cMyc” value (cMyc [6]) of the same compound?
**A.** The value was “significantly enhanced”.

**Q.** And the “NSD3 degradation in VHL knockout cells” value (NSD3S; 293FT cells with CRISPR/Cas9-mediated KO of VHL vs WT)?
**A.** The value was “abrogated the MS9715-mediated NSD3 degradation”.

**Q.** What about the induction of apoptosis (EOL-1 and MM1.S cells [7]) of the same compound?
**A.** The induction of apoptosis was “induced a prominent increase of apoptosis”.

**Q.** What about the “proteome-wide selectivity (significantly downregulated proteins)” value (EOL-1 cells) of the same compound?
**A.** The value was “NSD3 was the only protein showing significant downregulation”.

**Q.** What about the growth inhibitory activity (K562 cells) of the same compound?
**A.** Its growth inhibitory activity is “little growth inhibitory effect”.

**Q.** And the “suppression of expression of CBLB, IFITM1, SELL and MAP7” value [8]?
**A.** The value was “superior effect”.

**Q.** What about the growth inhibitory activity ([2]; 2.5 μM, ten days, EOL-1, MM1.S and RS4;11 cells) of the same compound?
**A.** Its growth inhibitory activity is “effectively inhibited the growth”.

**Q.** And the EC50 [2]?
**A.** The EC50 was 2 to 4 µM.

**Q.** Which results are given for `Cc1cc(CNCCCC(=O)NCCCCCCCCC(=O)N[C@H](C(=O)N2C[C@@H](O)C[C@@H]2C(=O)N[C@@H](C)c2ccc(-c3scnc3C)cc2)C(C)(C)C)cc(C)c1-c1ncn(C)c1-c1ccnc2cc(F)ccc12` [MS9715N, (2R,4S)-1-((S)-2-(9-(4-((4-(5-(7-fluoroquinolin-4-yl)-1-methyl-1H-imidazol-4-yl)-3,5-dimethylbenzyl)amino)butanamido)nonanamido)-3,3-dimethylbutanoyl)-4-hydroxy-N-((S)-1-(4-(4-methylthiazol-5-yl)phenyl)ethyl)pyrrolidine-2-carboxamide]?
**A.** colony-forming capabilities (EOL-1 and MM1.S cells [1]): little or no effect; Kd (NSD3 PWWP1 domain): 1.62 ± 0.33 µM; EC50 [2]: > 10 µM
